Calls of active or inactive are those of the source. The rule behind the calls is not given here.
Legend:
Assay type in all cases: functional, cell-based
[1] = target: T1, P2Y purinoceptor 2 (Homo sapiens, UniProt P41231); assay: Agonist activity at human P2Y2 receptor expressed in human 1321N1 cells assessed as stimulation of PLC-induced [3H]inositol phosphate production after 30 mins by scintillation counting
Method in brief: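 Stable 1321N1 astrocytoma lines made by retroviral expression of the receptor. Cells plated 20,000/well two days ahead and labelled 16 h in serum-free, inositol-free DMEM with 1.0 μCi [3H]myo-inositol. Agonist added in HBSS with 100 mM Hepes pH 7.3 (five-fold stock) and 50 mM LiCl, 30 min at 37°C. Stopped with cold 50 mM formic acid, neutralized, Dowex columns. EC50 by non-linear regression, triplicates, ≥3 experiments.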

[2] = target: P2Y purinoceptor 6 (Homo sapiens) (UniProt Q15077); assay: Agonist activity at human P2Y6 receptor expressed in human 1321N1 cells assessed as stimulation of PLC-induced [3H]inositol phosphate production at 100 uM after 30 mins by scintillation counting
Sequence of P2Y purinoceptor 6 (Homo sapiens) (Q15077 whole entry): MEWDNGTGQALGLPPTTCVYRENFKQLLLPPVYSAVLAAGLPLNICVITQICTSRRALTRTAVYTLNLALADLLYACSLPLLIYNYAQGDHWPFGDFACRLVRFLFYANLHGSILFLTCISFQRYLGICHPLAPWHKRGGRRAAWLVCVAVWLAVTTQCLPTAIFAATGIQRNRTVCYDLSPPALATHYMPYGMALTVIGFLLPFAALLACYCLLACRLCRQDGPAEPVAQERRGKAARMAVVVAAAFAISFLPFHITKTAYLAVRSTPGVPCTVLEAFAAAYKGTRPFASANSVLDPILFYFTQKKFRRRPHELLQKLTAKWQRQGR
Method in brief: (§1)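 Retrovirally generated stable 1321N1 lines labelled 16 h with 1.0 μCi [3H]myo-inositol in inositol-free DMEM. Analogues at 100 μM, 30 min at 37°C in Hepes pH 7.3/HBSS with LiCl. Total [3H]inositol phosphates taken by formic acid extraction and Dowex anion exchange, then scintillation counting. P2Y2 and P2Y4 responses expressed as % of 100 nM UTP; P2Y6 as % of 1 μM UDP. Mean ± S.E.M., ≥3 experiments.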

[3] = target: T1, P2Y purinoceptor 2; assay: Agonist activity at human P2Y2 receptor expressed in human 1321N1 cells assessed as stimulation of PLC-induced [3H]inositol phosphate production at 100 uM after 30 mins by scintillation counting relative to UTP; method in brief: as §1
[4] = target: P2Y purinoceptor 4 (Homo sapiens) (UniProt P51582); assay: Agonist activity at human P2Y4 receptor expressed in human 1321N1 cells assessed as stimulation of PLC-induced [3H]inositol phosphate production at 100 uM after 30 mins by scintillation counting; method in brief: as §1
Sequence of P2Y purinoceptor 4 (Homo sapiens) (P51582 whole entry): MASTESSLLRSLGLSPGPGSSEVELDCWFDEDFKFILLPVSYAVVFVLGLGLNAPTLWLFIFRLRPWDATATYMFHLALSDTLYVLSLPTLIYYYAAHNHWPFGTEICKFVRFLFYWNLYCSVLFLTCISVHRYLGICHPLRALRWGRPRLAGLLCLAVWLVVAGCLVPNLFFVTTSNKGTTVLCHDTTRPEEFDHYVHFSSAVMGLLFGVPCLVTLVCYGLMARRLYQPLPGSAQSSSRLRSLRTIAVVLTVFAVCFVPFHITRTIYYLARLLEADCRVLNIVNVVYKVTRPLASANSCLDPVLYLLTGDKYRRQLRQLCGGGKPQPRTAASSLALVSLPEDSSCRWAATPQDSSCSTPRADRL

T1 sequence (P41231 whole entry): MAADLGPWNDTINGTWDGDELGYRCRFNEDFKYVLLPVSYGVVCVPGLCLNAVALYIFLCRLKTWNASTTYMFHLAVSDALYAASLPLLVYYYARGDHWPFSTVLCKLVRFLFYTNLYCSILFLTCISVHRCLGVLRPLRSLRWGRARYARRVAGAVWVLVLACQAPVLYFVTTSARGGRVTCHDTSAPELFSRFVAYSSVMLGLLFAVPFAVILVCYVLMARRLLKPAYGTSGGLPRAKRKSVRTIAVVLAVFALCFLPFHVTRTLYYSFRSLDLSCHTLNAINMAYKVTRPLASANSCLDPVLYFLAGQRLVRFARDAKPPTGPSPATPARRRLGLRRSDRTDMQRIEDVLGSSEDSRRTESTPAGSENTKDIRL

| SMILES | EC50 [1] | Activity [2] | Emax [3] | Activity [4] |
| --- | --- | --- | --- | --- |
| Cc1ccc(-c2cn([C@@H]3O[C@H](CCP(=O)(O)O)[C@@H](O)[C@H]3O)c(=O)[nH]c2=O)cc1 | 1000 nM | inactive | 41% | inactive |
| O=c1[nH]c(=O)n([C@@H]2O[C@H](CCP(=O)(O)O)[C@@H](O)[C@H]2O)cc1-c1csc2ccccc12 | > 20000 nM | inactive | 45% | inactive |
| N[C@@H]1[C@H](O)[C@@H](CCP(=O)(O)O)O[C@H]1n1ccc(=O)[nH]c1=O | > 20000 nM | inactive | 9% | inactive |
| O=c1ccn([C@@H]2O[C@H](CCP(=O)(O)O)[C@@H](O)[C@H]2O)c(=O)[nH]1 | 5100 nM |  | 32% |  |
| O=c1[nH]c(=O)n([C@@H]2O[C@H](CCP(=O)(O)O)[C@@H](O)[C@H]2O)cc1-c1ccccc1 | 1500 nM | inactive | 53% | inactive |
| O=c1ccn([C@@H]2O[C@H](COP(=O)(O)OP(=O)(O)O)[C@@H](O)[C@H]2O)c(=O)[nH]1 |  | inactive |  |  |
| O=c1[nH]c(=O)n([C@@H]2O[C@H](CCP(=O)(O)O)[C@@H](O)[C@H]2O)cc1-c1ccc(F)cc1 | 400 nM | inactive | 43% | inactive |
| O=c1[nH]c(=O)n([C@@H]2O[C@H](CCP(=O)(O)O)[C@@H](O)[C@H]2O)cc1-c1cccs1 | 500 nM | inactive | 35% | inactive |
| O=c1ccn([C@@H]2O[C@H](CCP(=O)(O)O)[C@@H](O)[C@H]2Cl)c(=O)[nH]1 | > 20000 nM | inactive | 9% | inactive |

Other lines, results leading:

| EC50 [1] | Activity [2] | Emax [3] | Activity [4] | SMILES |
| --- | --- | --- | --- | --- |
| 4000 nM |  |  |  | O=c1ccn([C@H]2[C@H](O)[C@H](O)[C@]3(CCP(=O)(O)O)C[C@H]23)c(=O)[nH]1 |
| 700 nM | inactive | 45% | inactive | O=c1[nH]c(=O)n([C@@H]2O[C@H](CCP(=O)(O)O)[C@@H](O)[C@H]2O)cc1-c1ccco1 |
| 20 nM |  |  |  | O=c1ccn([C@@H]2O[C@H](COP(=O)(O)OP(=O)(O)OP(=O)(O)O)[C@@H](O)[C@H]2O)c(=O)[nH]1 [URIDINE TRIPHOSPHATE] |
| 2100 nM | inactive | 54% | inactive | O=c1[nH]c(=O)n([C@@H]2O[C@H](CCP(=O)(O)O)[C@@H](O)[C@H]2O)cc1-c1ccc2ccccc2c1 |
| > 20000 nM | inactive | 19% | inactive | O=c1ccn([C@@H]2O[C@H](OCP(=O)(O)O)[C@@H](O)[C@H]2O)c(=O)[nH]1 |
| 3100 nM | inactive | 41% | inactive | O=c1[nH]c(=O)n([C@@H]2O[C@H](CCP(=O)(O)O)[C@@H](O)[C@H]2O)cc1/C=C/c1ccccc1 |

Reference: ChEMBL document CHEMBL1955746, “Synthesis and P2Y₂ receptor agonist activities of uridine 5'-phosphonate analogues” (Bioorg Med Chem, 2012)
